Article PMC2674521 (Journal of pharmaceutical sciences, 2009)
“And” between values parts separate entries of the source, which are not always exact repeats. Equal values may be shown once. Read-outs that look alike come from different tables or passages of the source. Blank lines part the entries; values can stand above or below the compound they belong to.

Assays:
[1] = no reference given; cited from earlier work
HSA = conditions: cited from earlier work
RSA = conditions: ref 46; cited from earlier work
[2] = target: T1, canine serum albumin (CSA) (Canis lupus familiaris, UniProt P49822); format: in vitro ADME; conditions: for Unbound level: CSA solutions containing warfarin; for Free tracer: CSA solutions with added ibuprofen
[3] = target: T2, human serum albumin (HSA) (Homo sapiens, UniProt P02768); format: in vitro ADME; conditions: for increase in free radiopharmaceutical level: 8:1 warfarin:HSA mole ratio vs drug-free; for Unbound [^64Cu]Cu-PTSM: HSA; for % Free [^64Cu]Cu-PTSM: 49°C, 2.5% v/v ethanol
Procedure, shortened: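 HSA (globulin-free, ≥99.5% fatty acid free) reconstituted in 0.9% saline at 0.66 mM. 100 µL of drug in saline (3.3–53 mM, pH 7) or saline alone (drug-free control) added to 1.0 mL, giving 40 mg/mL HSA at 0.5:1–8:1 drug:HSA. 2–8 µCi 64Cu tracer added and vortexed. Triplicate aliquots ultrafiltered (30,000 Da NMWL) within 5 min, 64Cu gamma-counted.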

[4] = target: T2, human serum albumin (HSA); conditions: cited from earlier work; for % bound to HSA: 40 mg/mL HSA solution
[5] = ref 37, 38; cited from earlier work
rat serum [6] = format: in vitro ADME
rat serum [7] = target: rat serum (Rattus norvegicus, UniProt P02770); conditions: RSA solution; cited from earlier work
[8] = target: T1, canine serum albumin (CSA); conditions: no competing drug; cited from earlier work
[9] = Ultrafiltration of [^64Cu]Cu-PTSM in protein-free saline
Procedure, shortened: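 Membrane-integrity control without protein: 25 µL ethanol (2.5% v/v) added to 1.0 mL saline containing [64Cu]Cu-PTSM, compared with saline alone. Ultrafiltered through 30,000 Da NMWL membranes, n = 5 per group. % free tracer from 64Cu gamma counts of measured ultrafiltrate and starting-solution volumes.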

[10] = HSA solutions with even high concentrations of L-tryptophan
[11] = drug-free HSA control (drug:HSA mole ratio 0), 40 mg/mL HSA
[12] = ibuprofen:HSA mole ratio 0.5, 40 mg/mL HSA
[13] = ibuprofen:HSA mole ratio 1, 40 mg/mL HSA
[14] = ibuprofen:HSA mole ratio 2, 40 mg/mL HSA
[15] = ibuprofen:HSA mole ratio 4, 40 mg/mL HSA
[16] = ibuprofen:HSA mole ratio 8, 40 mg/mL HSA
[17] = ibuprofen:HSA mole ratios up to 4:1
[18] = warfarin:HSA mole ratio 0.5, 40 mg/mL HSA
[19] = warfarin:HSA mole ratio 1, 40 mg/mL HSA
[20] = warfarin:HSA mole ratio 2, 40 mg/mL HSA
[21] = warfarin:HSA mole ratio 4, 40 mg/mL HSA
[22] = warfarin:HSA mole ratio 8, 40 mg/mL HSA

T2 sequence (P02768 25-609): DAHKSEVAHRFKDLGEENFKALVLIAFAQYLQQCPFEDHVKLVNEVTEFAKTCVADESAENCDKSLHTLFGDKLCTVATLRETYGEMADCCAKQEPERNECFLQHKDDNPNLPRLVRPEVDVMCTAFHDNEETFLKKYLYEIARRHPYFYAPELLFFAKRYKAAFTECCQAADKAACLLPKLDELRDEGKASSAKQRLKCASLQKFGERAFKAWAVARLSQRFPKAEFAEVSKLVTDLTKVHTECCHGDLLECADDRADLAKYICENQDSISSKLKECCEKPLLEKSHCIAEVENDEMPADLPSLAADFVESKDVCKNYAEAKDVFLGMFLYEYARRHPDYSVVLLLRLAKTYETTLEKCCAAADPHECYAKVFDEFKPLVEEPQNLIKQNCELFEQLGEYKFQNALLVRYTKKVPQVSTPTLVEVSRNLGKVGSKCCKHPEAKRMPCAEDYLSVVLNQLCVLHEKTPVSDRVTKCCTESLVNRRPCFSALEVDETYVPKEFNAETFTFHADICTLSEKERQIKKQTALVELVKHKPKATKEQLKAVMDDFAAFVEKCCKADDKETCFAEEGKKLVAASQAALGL
T1 sequence (P49822 25-608): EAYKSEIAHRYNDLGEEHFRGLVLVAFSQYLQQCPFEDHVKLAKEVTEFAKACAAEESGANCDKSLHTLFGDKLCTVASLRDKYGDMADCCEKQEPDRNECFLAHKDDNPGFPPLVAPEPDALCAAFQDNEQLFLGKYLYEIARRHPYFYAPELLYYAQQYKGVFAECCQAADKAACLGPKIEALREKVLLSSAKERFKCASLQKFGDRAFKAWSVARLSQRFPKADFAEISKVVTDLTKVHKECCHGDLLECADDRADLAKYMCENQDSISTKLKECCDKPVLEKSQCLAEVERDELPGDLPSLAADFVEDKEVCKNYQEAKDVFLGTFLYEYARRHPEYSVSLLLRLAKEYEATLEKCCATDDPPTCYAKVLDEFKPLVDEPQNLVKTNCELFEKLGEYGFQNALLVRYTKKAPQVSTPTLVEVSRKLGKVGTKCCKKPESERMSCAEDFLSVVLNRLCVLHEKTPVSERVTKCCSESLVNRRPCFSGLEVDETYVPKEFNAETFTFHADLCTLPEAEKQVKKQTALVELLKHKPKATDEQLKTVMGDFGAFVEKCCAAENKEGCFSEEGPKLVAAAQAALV
Sequence of rat serum (Rattus norvegicus, UniProt P02770) (P02770 25-608): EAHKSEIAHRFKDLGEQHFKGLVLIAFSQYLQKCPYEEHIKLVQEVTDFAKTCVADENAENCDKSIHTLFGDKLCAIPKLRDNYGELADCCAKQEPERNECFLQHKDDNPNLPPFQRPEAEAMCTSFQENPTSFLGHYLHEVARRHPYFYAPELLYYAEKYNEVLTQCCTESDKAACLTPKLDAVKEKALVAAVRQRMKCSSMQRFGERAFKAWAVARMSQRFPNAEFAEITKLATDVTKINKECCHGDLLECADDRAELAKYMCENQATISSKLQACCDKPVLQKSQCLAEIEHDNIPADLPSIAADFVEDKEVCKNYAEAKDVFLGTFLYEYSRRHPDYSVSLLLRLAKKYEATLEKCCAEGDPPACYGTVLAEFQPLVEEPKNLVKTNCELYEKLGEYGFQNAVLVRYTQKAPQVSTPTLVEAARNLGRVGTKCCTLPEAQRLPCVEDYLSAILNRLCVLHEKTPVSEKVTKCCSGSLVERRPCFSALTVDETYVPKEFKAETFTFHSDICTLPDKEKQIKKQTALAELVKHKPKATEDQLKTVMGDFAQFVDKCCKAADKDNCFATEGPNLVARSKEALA

Compound: CC1(C)S[C@@H]2[C@H](NC(=O)Cc3ccccc3)C(=O)N2[C@H]1C(=O)O [Benzylpenicillin]
extent of protein binding in human plasma [1]: 50%
affinity constant for the IIA site of HSA (HSA; ref 10): 1200 M⁻¹
affinity (Ka) for the IIA site of HSA (HSA; ref 40-42): 1200 M⁻¹
affinity for site IIA of HSA (Ka) (HSA; reference not given): 1200 M⁻¹

Compound: Cn1nnnc1SCC1=C(C(=O)O)N2C(=O)[C@@H](NC(=O)[C@H](O)c3ccccc3)[C@H]2SC1 [Cephmandole]
binding to HSA (Ka) (HSA; ref 32): 1200 M⁻¹

Compound: NS(=O)(=O)c1cc(C(=O)O)c(NCc2ccco2)cc1Cl [Furosemide]
binding to RSA (RSA): ≤ 99.1%

Compound: CC(C)Cc1ccc(C(C)C(=O)O)cc1 (stereo not shown) [Ibuprofen]
affinity (Ka) for the IIIA site of HSA (HSA; ref 10): 2.7e+06 M⁻¹
affinity for the IIIA site of HSA (Ka) (HSA; reference not given): 2.7e+06 M⁻¹

Compound: N[C@@H](Cc1c[nH]c2ccccc12)C(=O)O [L-tryptophan]
affinity (Ka) for the IIIA site of HSA (HSA; ref 29-31): 10000 M⁻¹

Compound: CC(=O)CC(c1ccccc1)c1c(O)c2ccccc2oc1=O (stereo not shown) [Warfarin]
affinity for HSA (Ka) (HSA; ref 45): 340000 M⁻¹
affinity for HSA (Ka) (HSA; ref 47): 340000 M⁻¹
affinity for HSA (Ka) (HSA; reference not given): 340000 M⁻¹

Unbound level [2]: 37.0%
Free tracer [2]: 43.8%
increase in free radiopharmaceutical level [3]: 300–500%
displacement from HSA [3, 10]: not observed
% Free (corrected) [3, 11]: 5.9 ± 0.4%
% Free (corrected) [3, 12]: 7.1 ± 0.6%
% Free (corrected) [3, 13]: 7.5 ± 0.8%
% Free (corrected) [3, 14]: 8.2 ± 1.1%
% Free (corrected) [3, 15]: 7.3 ± 0.8%
% Free (corrected) [3, 16]: 10.5 ± 1.1%
displacement from HSA [3, 17]: no displacement
% Free (corrected) [3, 18]: 7.3 ± 0.2%
% Free (corrected) [3, 19]: 9.4 ± 0.8%
% Free (corrected) [3, 20]: 12.4 ± 0.9%
% Free (corrected) [3, 21]: 14.5 ± 0.6%
% Free (corrected) [3, 22]: 19.0 ± 1.7%
Compound: CN=C([S-])N/N=C(C)/C(C)=N/NC([S-])=NC.[Cu+2] [[^64Cu]Cu-ATSM, diacetyl bis(N^4-methylthiosemicarbazonato)copper(II)]
% bound to HSA [4]: approx. 95%

free fraction ([2]; 40 mg/mL CSA, 8:1 mole ratio of warfarin (first value)): 36.1 ± 2.8%
effect of fatty acid addition on HSA binding ([3]; 1:1 fatty acid:HSA ratios (capric, myristic, palmitic, oleic)): little effect
level of free [^64Cu]Cu-PTSM relative to fatty acid-free ([3]; 6:1 fatty acid:HSA mole ratios (capric, myristic, palmitic, oleic)): approximately doubled
increase in free radiopharmaceutical level [3]: 300–500%
displacement from HSA [3, 10]: not observed
% free ([3]; HSA with highest concentration of tryptophan, 4.8 mM (1.0 mg/mL)): 3.2 ± 0.1%
Unbound [^64Cu]Cu-PTSM ([3]; incubated at 49°C for 30 min): 3.8 ± 0.2%
Unbound [^64Cu]Cu-PTSM ([3]; room temperature control solutions): 4.2 ± 0.6%
% Free (corrected) ([3]; benzylpenicillin:HSA mole ratio 0.5, 40 mg/mL HSA): 3.8 ± 0.1%
% Free (corrected) ([3]; benzylpenicillin:HSA mole ratio 1, 40 mg/mL HSA): 3.5 ± 0.1%
% Free (corrected) ([3]; benzylpenicillin:HSA mole ratio 2, 40 mg/mL HSA): 3.3 ± 0.2%
% Free (corrected) ([3]; benzylpenicillin:HSA mole ratio 4, 40 mg/mL HSA): 3.4 ± 0.1%
% Free (corrected) ([3]; benzylpenicillin:HSA mole ratio 8, 40 mg/mL HSA): 3.3 ± 0.1%
% Free [^64Cu]Cu-PTSM ([3]; capric acid:HSA 1:1, 40 mg/mL HSA): 7.5 ± 0.3 (4) %
% Free [^64Cu]Cu-PTSM ([3]; capric acid:HSA 6:1, 40 mg/mL HSA): 12.6 ± 3.5 (5) %
displacement from HSA ([3]; cephmandole, drug:HSA mole ratios up to 4:1): not displaced
% Free (corrected) ([3]; cephmandole:HSA mole ratio 0.5, 40 mg/mL HSA): 3.5 ± 0.1%
% Free (corrected) ([3]; cephmandole:HSA mole ratio 1, 40 mg/mL HSA): 3.2 ± 0.2%
% Free (corrected) ([3]; cephmandole:HSA mole ratio 2, 40 mg/mL HSA): 3.5 ± 0.1%
% Free (corrected) ([3]; cephmandole:HSA mole ratio 4, 40 mg/mL HSA): 4.2 ± 0.2%
% Free (corrected) [3, 11]: 4.0 ± 0.1% and 4.0% and 4.0 ± 0.4%
increase in free [^64Cu]Cu-PTSM in solution ([3]; furosemide:HSA 8:1 mole ratio vs drug-free): > 700%
% Free (corrected) ([3]; furosemide:HSA mole ratio 1, 40 mg/mL HSA): 8.4 ± 0.2%
% Free (corrected) [3, 12]: 3.4 ± 0.1%
% Free (corrected) [3, 13]: 3.4 ± 0.3%
% Free (corrected) [3, 14]: 3.2 ± 0.5%
% Free (corrected) [3, 15]: 4.8 ± 0.2%
% Free (corrected) [3, 16]: 10.1 ± 0.6%
displacement from HSA [3, 17]: no displacement
% Free [^64Cu]Cu-PTSM ([3]; myristic acid:HSA 1:1, 40 mg/mL HSA): 6.8 ± 0.3 (4) %
% Free [^64Cu]Cu-PTSM ([3]; myristic acid:HSA 6:1, 40 mg/mL HSA): 14.6 ± 0.8 (5) %
% Free [^64Cu]Cu-PTSM ([3]; oleic acid:HSA 1:1, 40 mg/mL HSA): 6.0 ± 0.3 (4) %
% Free [^64Cu]Cu-PTSM ([3]; oleic acid:HSA 6:1, 40 mg/mL HSA): 12.7 ± 0.7 (4) %
% Free [^64Cu]Cu-PTSM ([3]; palmitic acid:HSA 1:1, 40 mg/mL HSA): 5.6 ± 0.2 (3) %
% Free [^64Cu]Cu-PTSM ([3]; palmitic acid:HSA 6:1, 40 mg/mL HSA): 9.6 ± 0.3 (4) %
% Free (corrected) ([3]; phenylbutazone:HSA mole ratio 1, 40 mg/mL HSA): 7.1 ± 0.1%
% Free (corrected) ([3]; phenylbutazone:HSA mole ratio 8, 40 mg/mL HSA): 28.7 ± 0.8%
% Free (corrected) [3, 18]: 4.6 ± 0.1%
% Free (corrected) [3, 19]: 5.8 ± 0.7%
% Free (corrected) [3, 20]: 7.7 ± 0.8%
% Free (corrected) [3, 21]: 14.8 ± 0.3%
% Free (corrected) [3, 22]: 20.1 ± 1.5%
% Free [^64Cu]Cu-PTSM (rat serum [6]; drug:RSA mole ratio 0): 14.7 ± 1.2%
% Free [^64Cu]Cu-PTSM (rat serum [6]; furosemide:RSA mole ratio 1): 20.2 ± 0.7%
% Free [^64Cu]Cu-PTSM (rat serum [6]; furosemide:RSA mole ratio 8): 28.6 ± 0.6%
% Free [^64Cu]Cu-PTSM (rat serum [6]; phenylbutazone:RSA mole ratio 1): 18.6 ± 0.4%
% Free [^64Cu]Cu-PTSM (rat serum [6]; phenylbutazone:RSA mole ratio 8): 20.6 ± 0.4%
% Free [^64Cu]Cu-PTSM (rat serum [6]; warfarin:RSA mole ratio 1): 19.8 ± 0.5%
% Free [^64Cu]Cu-PTSM (rat serum [6]; warfarin:RSA mole ratio 8): 24.1 ± 0.5%
Free tracer (% free) ([9]; saline + 2.5% v/v ethanol): 68.0 ± 2.3%
Free tracer (% free) ([9]; saline control): 67.2 ± 0.7%
Compound: CN=C([S-])N/N=C/C(C)=N/NC([S-])=NC.[Cu+2] [[^64Cu]Cu-PTSM, pyruvaldehyde bis(N^4-methylthiosemicarbazonato)copper(II)]
% bound to HSA [4]: approx. 95%
% free ([4]; HSA solution): 4.3 ± 0.2%
log P [5]: 1.9
% free (rat serum [7]): 14.1 ± 0.3%
% free in canine serum albumin (CSA) solutions [8]: approximately 42%

Compound: C=CC1=C(C)/C(=C/c2[nH]c(Cc3[nH]c(/C=C4\NC(=O)C(C)=C4C=C)c(C)c3CCC(=O)O)c(CCC(=O)O)c2C)NC1=O [bilirubin]
association with HSA (Ka) (HSA; site believed distinct from the IIA and IIIA drug sites, no reference given): 9.5e+07 M⁻¹

Unbound level [2]: 40.4%
Free tracer [2]: 39.5%
% Free (corrected) [3, 11]: 40.6 ± 1.1%
% Free (corrected) [3, 12]: 43.9 ± 2.2%
% Free (corrected) [3, 13]: 42.1 ± 2.7%
% Free (corrected) [3, 14]: 45.8 ± 2.6%
% Free (corrected) [3, 15]: 43.6 ± 3.1%
% Free (corrected) [3, 16]: 49.6 ± 1.2%
interaction with HSA on addition of site IIA or IIIA drugs ([3]; warfarin, ibuprofen up to 8:1): unaffected
% Free (corrected) [3, 18]: 42.8 ± 1.6%
% Free (corrected) [3, 19]: 44.2 ± 1.2%
% Free (corrected) [3, 20]: 45.2 ± 1.3%
% Free (corrected) [3, 21]: 42.8 ± 3.4%
% Free (corrected) [3, 22]: 44.7 ± 2.7%
Compound: ethylglyoxal bis(thiosemicarbazonato)copper(II) [[^64Cu]Cu-ETS]
